According to ChEMBL document CHEMBL1153313, “Fluorinated 9H-xanthene-9-carboxylic acid oxazol-2-yl-amides as potent, orally available mGlu1 receptor enhancers” (Bioorg Med Chem Lett, 2009):

Tests used:
[1] = biological target: T1, Metabotropic glutamate receptor 1 (Rattus norvegicus, UniProt P23385); assay: Agonist activity at rat mGlu1 receptor expressed in HEK293 cells assessed as increase in intracellular calcium by FLIPR assay; type: functional, cell-based
In short: (§1)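 Rat mGlu1a transiently transfected into HEK-293 cells, which were loaded with Fluo-3 AM for 1 h and then washed 4 times in assay buffer (DMEM with Hank's salts, 20 mM HEPES). [Ca2+]i was read on a fluorometric imaging plate reader and converted to fluorescence ratios. EC50 is the mean of separate values from at least three individual experiments.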

[2] = Metabolic stability in rat microsomes assessed as intrinsic clearance per mg protein; type: ADME, Microsome
[3] = biological target: Metabotropic glutamate receptor 1 (Rattus norvegicus) (UniProt P23385); assay: Agonist activity at rat mGlu1 receptor expressed in HEK293 cells assessed as increase in intracellular calcium by FLIPR assay relative to control; type: functional, cell-based; set-up: concentration or dose not given beside the values; in short: as §1
[4] = biological target: Metabotropic glutamate receptor 1 (Rattus norvegicus) (UniProt P23385); assay: Agonist activity at rat mGlu1 receptor expressed in CHO cells assessed as […] of glutamate-activated K+ currents by electrophysiology relative to glutamate; type: functional, cell-based; set-up: concentration or dose not given beside the values
[5] = biological target: T1, Metabotropic glutamate receptor 1; assay: Agonist activity at rat mGlu1 receptor expressed in CHO cells assessed as potentiation of glutamate-activated K+ currents by electrophysiology
[6] = test system: Rattus norvegicus; assay: Volume of distribution in rat at 10 mg/kg, iv and po; type: ADME, organism-based; set-up: dose 10 mg/kg, route oral; details: in vivo
In short: (§2)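 Wistar rats, two per group, fitted with implanted jugular vein catheters. These catheters were used for the iv bolus and for blood sampling. Blood was drawn at 0.3, 0.5, 1, 2, 4, 8 and 24 h after iv or po administration for the plasma pharmacokinetic parameters.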

[7] = Half life in rat at 10 mg/kg, iv and po; type: ADME, organism-based; set-up: dose 10 mg/kg, route oral; details: in vivo; in short: as §2
[8] = Cmax in rat plasma at 10 mg/kg, po; type: ADME, organism-based; set-up: dose 10 mg/kg, route oral; in short: as §2
[9] = Clearance in rat at 3 mg/kg, iv and 6 mg/kg, po; type: ADME, organism-based; details: in vivo; in short: as §2
[10] = Volume of distribution in rat at 3 mg/kg, iv and 6 mg/kg, po; type: ADME, organism-based; details: in vivo, read-out: Vdss; in short: as §2
[11] = Half life in rat at 3 mg/kg, iv and 6 mg/kg, po; type: ADME, organism-based; details: in vivo; in short: as §2
[12] = Cmax in rat plasma at 6 mg/kg, po; type: ADME, organism-based; set-up: dose 6 mg/kg, route oral; in short: as §2
[13] = Clearance in rat at 5 mg/kg, iv and 10 mg/kg, po; type: ADME, organism-based; details: in vivo; in short: as §2
[14] = Volume of distribution in rat at 5 mg/kg, iv and 10 mg/kg, po; type: ADME, organism-based; details: in vivo, read-out: Vdss; in short: as §2
[15] = Half life in rat at 5 mg/kg, iv and 10 mg/kg, po; type: ADME, organism-based; details: in vivo; in short: as §2
[16] = Clearance in rat at 1 mg/kg, iv and 10 mg/kg, po; type: ADME, organism-based; details: in vivo; in short: as §2
[17] = Volume of distribution in rat at 1 mg/kg, iv and 10 mg/kg, po; type: ADME, organism-based; details: in vivo, read-out: Vdss; in short: as §2
[18] = Half life in rat at 1 mg/kg, iv and 10 mg/kg, po; type: ADME, organism-based; details: in vivo; in short: as §2
[19] = Ratio of drug level in brain to plasma in rat at 1 mg/kg, iv and 6 mg/kg, po; type: ADME, organism-based; details: in the assay text read “10 mg/kg” for “6 mg/kg”, read-out: BPR
In short: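 Brain/plasma ratio came from iv infusion in Wistar rats, two per group, at 1 mg/kg/h via catheter. Blood was sampled sublingually at 1, 3 and 5 h after administration. Brain tissue was taken by decapitation under isoflurane anaesthesia.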

T1 sequence (P23385 whole entry): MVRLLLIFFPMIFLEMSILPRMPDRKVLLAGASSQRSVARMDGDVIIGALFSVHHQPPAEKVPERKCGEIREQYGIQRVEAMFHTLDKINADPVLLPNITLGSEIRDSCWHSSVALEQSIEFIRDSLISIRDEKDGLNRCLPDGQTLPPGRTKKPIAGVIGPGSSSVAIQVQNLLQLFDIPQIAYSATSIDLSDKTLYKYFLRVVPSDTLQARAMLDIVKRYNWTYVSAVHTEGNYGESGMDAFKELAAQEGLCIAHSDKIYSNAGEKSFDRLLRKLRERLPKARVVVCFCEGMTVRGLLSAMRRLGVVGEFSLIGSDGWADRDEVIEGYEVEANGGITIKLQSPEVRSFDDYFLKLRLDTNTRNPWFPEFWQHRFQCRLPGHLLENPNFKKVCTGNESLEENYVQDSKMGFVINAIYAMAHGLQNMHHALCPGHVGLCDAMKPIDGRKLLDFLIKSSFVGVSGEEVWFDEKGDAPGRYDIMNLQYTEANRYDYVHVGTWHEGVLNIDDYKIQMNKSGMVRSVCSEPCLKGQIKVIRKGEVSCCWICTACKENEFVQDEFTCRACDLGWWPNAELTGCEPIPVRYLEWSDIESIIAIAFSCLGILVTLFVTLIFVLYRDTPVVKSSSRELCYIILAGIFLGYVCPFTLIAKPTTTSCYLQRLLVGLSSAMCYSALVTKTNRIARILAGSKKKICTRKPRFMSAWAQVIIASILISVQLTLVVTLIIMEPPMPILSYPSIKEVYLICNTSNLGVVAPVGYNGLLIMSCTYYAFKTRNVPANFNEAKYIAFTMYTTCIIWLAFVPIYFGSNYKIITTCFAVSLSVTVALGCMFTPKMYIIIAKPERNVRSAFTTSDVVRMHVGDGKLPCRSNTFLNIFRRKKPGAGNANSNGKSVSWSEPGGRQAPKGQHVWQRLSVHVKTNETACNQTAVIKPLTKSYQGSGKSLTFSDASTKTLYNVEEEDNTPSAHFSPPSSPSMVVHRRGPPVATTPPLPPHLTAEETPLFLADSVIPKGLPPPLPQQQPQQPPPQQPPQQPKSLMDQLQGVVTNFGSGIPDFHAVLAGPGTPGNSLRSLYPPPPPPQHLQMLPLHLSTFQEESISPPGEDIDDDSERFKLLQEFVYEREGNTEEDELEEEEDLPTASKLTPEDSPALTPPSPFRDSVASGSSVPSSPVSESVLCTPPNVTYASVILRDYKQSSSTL
Chain of Metabotropic glutamate receptor 1 (Rattus norvegicus) (P23385 19-1199 limits assumed): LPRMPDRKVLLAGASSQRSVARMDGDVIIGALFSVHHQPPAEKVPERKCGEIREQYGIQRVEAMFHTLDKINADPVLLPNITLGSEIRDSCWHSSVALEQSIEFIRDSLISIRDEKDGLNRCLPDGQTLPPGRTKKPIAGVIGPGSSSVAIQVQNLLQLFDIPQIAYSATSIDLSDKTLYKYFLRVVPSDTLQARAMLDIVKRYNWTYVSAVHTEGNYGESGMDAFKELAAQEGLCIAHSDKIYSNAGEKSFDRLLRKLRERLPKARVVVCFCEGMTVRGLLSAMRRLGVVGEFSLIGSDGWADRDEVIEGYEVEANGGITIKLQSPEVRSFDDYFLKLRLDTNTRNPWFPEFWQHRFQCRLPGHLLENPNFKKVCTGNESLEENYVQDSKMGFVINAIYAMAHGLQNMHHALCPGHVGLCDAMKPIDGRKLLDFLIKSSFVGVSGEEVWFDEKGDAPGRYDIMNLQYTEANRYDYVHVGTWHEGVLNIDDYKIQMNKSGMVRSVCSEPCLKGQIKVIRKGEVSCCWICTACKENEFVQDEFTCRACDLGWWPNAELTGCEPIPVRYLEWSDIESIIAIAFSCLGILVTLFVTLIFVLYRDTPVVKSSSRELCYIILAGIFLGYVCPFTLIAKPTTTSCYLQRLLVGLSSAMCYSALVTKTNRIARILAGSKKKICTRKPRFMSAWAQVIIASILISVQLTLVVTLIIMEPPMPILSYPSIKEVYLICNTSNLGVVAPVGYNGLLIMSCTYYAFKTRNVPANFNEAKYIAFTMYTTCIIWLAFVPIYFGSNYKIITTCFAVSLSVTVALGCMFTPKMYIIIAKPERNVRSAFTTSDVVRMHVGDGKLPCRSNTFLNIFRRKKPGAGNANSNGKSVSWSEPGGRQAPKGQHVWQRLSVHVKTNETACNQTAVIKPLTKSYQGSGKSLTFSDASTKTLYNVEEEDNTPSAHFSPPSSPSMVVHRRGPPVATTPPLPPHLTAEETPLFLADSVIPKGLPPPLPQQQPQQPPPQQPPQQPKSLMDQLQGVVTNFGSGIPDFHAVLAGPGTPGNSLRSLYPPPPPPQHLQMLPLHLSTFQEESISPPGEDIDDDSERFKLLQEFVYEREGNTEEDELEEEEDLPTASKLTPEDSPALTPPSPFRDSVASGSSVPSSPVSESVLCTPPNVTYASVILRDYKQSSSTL

Row | clearance [2] [µL/min/mg] | Activity [3] [%] | Activity [4] [%] | EC50 [5] [nM] | EC50 ([1]; read-out: EC50) [nM] | Structure (SMILES) | further results
1 | 38 | – | – | – | – | O=C(Nc1nc(C(F)(F)F)co1)C1c2ccc(F)cc2Oc2cc(F)ccc21 | EC50 ([1]; hek293): Not Active
2 | 28 | – | – | – | – | O=C(Nc1ncc(C(F)(F)F)o1)C1c2ccccc2Oc2cc(F)ccc21 (racemic) | EC50 ([1]; hek293): Not Active
3 | 32 | 50 | 910 | 131 | – | O=C(Nc1ncc(C(F)(F)F)o1)C1c2ccccc2Oc2c(F)cccc21 (racemic) | –
4 | 42 | 100 | – | 220 | 52 | Cc1nc(NC(=O)C2c3ccccc3Oc3ccccc32)no1 | Vdss [6]: 1.7 L/kg; half-life [7]: 19.2 min; Cmax [8]: 1330 ng/mL
5 | 9 | 48 | 300 | 90 | – | O=C(Nc1nc(C(F)(F)F)co1)C1c2cc(F)ccc2Oc2ccc(F)cc21 | clearance [9]: 7.4 mL/min/kg; Vd [10]: 0.9 L/kg; half-life [11]: 148 min; Cmax [12]: 1810 ng/mL
6 | 40 | 57 | 1220 | 67 | 20 | O=C(Nc1ncc(C(F)(F)F)o1)C1c2ccccc2Oc2ccc(F)cc21 (racemic) | –
7 | 34 | 50 | 570 | 260 | 40 | O=C(Nc1nc(C(F)(F)F)co1)C1c2ccccc2Oc2cc(F)ccc21 (racemic) | –
8 | 12 | 36 | 568 | 162 | 25 | O=C(Nc1ncc(C(F)(F)F)o1)C1c2cccc(F)c2Oc2c(F)cccc21 | –
9 | 61 | 63 | – | – | 40 | O=C(Nc1nc(C(F)(F)F)co1)C1c2ccccc2Oc2ccc(F)cc21 (racemic) | –
10 | 108 | 86 | 1130 | 202 | – | O=C(Nc1nc(C(F)(F)F)co1)C1c2ccccc2Oc2ccccc21 | Vdss [6]: 0.67 L/kg; half-life [7]: 54.6 min; Cmax [8]: 1330 ng/mL
11 | 33 | 84 | 1190 | 102 | 19 | O=C(Nc1nc(C(F)(F)F)co1)C1c2ccccc2Oc2c(F)cccc21 (racemic) | Cmax [8]: 1440 ng/mL; clearance [13]: 3.3 mL/min/kg; Vd [14]: 0.99 L/kg; half-life [15]: 222 min
12 | 50 | 104 | 3060 | 394 | – | O=C(Nc1ncc(C(F)(F)F)o1)C1c2ccccc2Oc2ccccc21 | –
13 | – | – | – | – | – | O=C(Nc1ncc(C(F)(F)F)o1)C1c2ccc(F)cc2Oc2cc(F)ccc21 | EC50 ([1]; hek293): Not Active
14 | 18 | 51 | 707 | 161 | 47 | O=C(Nc1nc(C(F)(F)F)co1)C1c2cccc(F)c2Oc2c(F)cccc21 | Cmax [8]: 2070 ng/mL; clearance [16]: 3.79 mL/min/kg; Vd [17]: 0.43 L/kg; half-life [18]: 234 min; Kp [19]: 0.2
